In ChEMBL document CHEMBL4190386, “Discovery of 6-(pyrimidin-5-ylmethyl)quinoline-8-carboxamide negative allosteric modulators of metabotropic glutamate receptor subtype 5” (Bioorg Med Chem Lett, 2018):
The source made the active and inactive calls. The calls are words filed in the database; no cut-off is given here.

Key:
[1] = target: Metabotropic glutamate receptor 5 (Rattus norvegicus, UniProt P31424); experiment: Negative allosteric modulator activity at rat mGlu5 receptor expressed in HEK293A cells assessed as inhibition of EC80 glutamate-induced Ca2+ mobilization by Fluo-4 AM dye based fluorescence assay; type: functional, cell-based
[2] = target: Metabotropic glutamate receptor 5 (Rattus norvegicus) (UniProt P31424); experiment: Negative allosteric modulator activity at rat mGlu5 receptor expressed in HEK293A cells assessed as EC80 glutamate-induced maximum Ca2+ mobilization response at 30 uM relative to 100 uM glutamate by Fluo-4 AM dye based fluorescence assay; type: functional, cell-based
[3] = Drug metabolism in rat whole blood treated with N-(4-methylthiazol-2-yl)-6-nicotinoylquinoline-8-carboxamide assessed as compound formation at 37 degC incubated for 1 hr; type: ADME, tissue-based
[4] = Metabolic stability in rat hepatic S9 fraction assessed as NADPH dependent metabolism incubated for 60 mins by LC/MS analysis; type: ADME, subcellular, Liver; settings: read-out: Drug metabolism
[5] = Metabolic stability in human hepatic S9 fraction assessed as NADPH dependent metabolism incubated for 60 mins by LC/MS analysis; type: ADME, subcellular, Liver; settings: read-out: Drug metabolism
Rattus norvegicus [6] = experiment: Mean residence time in rat assessed as 6-(hydroxy(pyridin-3-yl)methyl)-N-(4-methylthiazol-2-yl)quinoline-8-carboxamide formation at 1 mg/kg, iv; type: ADME, organism-based; settings: in vivo
In short: (§1)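 Rat intravenous PK: n = 2 male Sprague-Dawley rats, 1.0 mg/kg IV in 10% ethanol/90% PEG 400. Parent and the alcohol metabolite were measured in plasma. MRT = mean residence time.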

Rattus norvegicus [7] = experiment: Half life in rat assessed as 6-(hydroxy(pyridin-3-yl)methyl)-N-(4-methylthiazol-2-yl)quinoline-8-carboxamide formation at 1 mg/kg, iv; type: ADME, organism-based; settings: in vivo; in short: as §1
[8] = Volume of distribution at steady state in rat at 1 mg/kg, iv; type: ADME, organism-based; settings: in vivo, read-out: Vdss; in short: as §1
[9] = Mean residence time in rat at 1 mg/kg, iv; type: ADME, organism-based; settings: in vivo; in short: as §1
Rattus norvegicus [10] = experiment: Volume of distribution at steady state in rat assessed as 6-(hydroxy(pyridin-3-yl)methyl)-N-(4-methylthiazol-2-yl)quinoline-8-carboxamide formation at 1 mg/kg, iv; type: ADME, organism-based; settings: in vivo; in short: as §1
[11] = Half life in rat at 1 mg/kg, iv; type: ADME, organism-based; settings: in vivo; in short: as §1
[12] = Drug metabolism in rat whole blood assessed as 6-(hydroxy(pyridin-3-yl)methyl)-N-(4-methylthiazol-2-yl)quinoline-8-carboxamide formation at 37 degC incubated for 1 hr; type: ADME, tissue-based
[13] = target: Metabotropic glutamate receptor 7 (Rattus norvegicus) (UniProt P35400); experiment: Negative allosteric modulation of rat mGlu7 receptor expressed in HEK cells harboring GIRK assessed as reduction in L-AP4-induced thallium flux at 10 uM preincubated for 5 mins followed by glutamate addition measured after 2 mins by BTC-AM-dye based fluorescence assay; type: functional, cell-based
[14] = target: Metabotropic glutamate receptor 4 (Rattus norvegicus) (UniProt P31423); experiment: Negative allosteric modulation of rat mGlu4 receptor expressed in HEK cells harboring GIRK assessed as reduction in glutamate-induced thallium flux at 10 uM preincubated for 5 mins followed by glutamate addition measured after 2 mins by BTC-AM-dye based fluorescence assay; type: functional, cell-based
[15] = target: Metabotropic glutamate receptor 3 (Rattus norvegicus) (UniProt P31422); experiment: Negative allosteric modulation of rat mGlu3 receptor expressed in HEK cells harboring GIRK assessed as reduction in glutamate-induced thallium flux at 10 uM preincubated for 5 mins followed by glutamate addition measured after 2 mins by BTC-AM-dye based fluorescence assay; type: functional, cell-based
[16] = target: Metabotropic glutamate receptor 2 (Rattus norvegicus) (UniProt P31421); experiment: Negative allosteric modulation of rat mGlu2 receptor expressed in HEK cells harboring GIRK assessed as reduction in glutamate-induced thallium flux at 10 uM preincubated for 5 mins followed by glutamate addition measured after 2 mins by BTC-AM-dye based fluorescence assay; type: functional, cell-based
[17] = target: Metabotropic glutamate receptor 8 (Rattus norvegicus) (UniProt P70579); experiment: Negative allosteric modulation of rat mGlu8 receptor expressed in HEK cells harboring GIRK assessed as reduction in glutamate-induced thallium flux at 10 uM preincubated for 5 mins followed by glutamate addition measured after 2 mins by BTC-AM-dye based fluorescence assay; type: functional, cell-based
[18] = target: Metabotropic glutamate receptor 5 (Homo sapiens) (UniProt P41594); experiment: Negative allosteric modulation of human mGlu5 receptor expressed in HEK293A cells assessed as reduction in glutamate-induced calcium mobilization at 10 uM by Fluo-4--AM dye based fluorescence assay; type: functional, cell-based
[19] = target: Metabotropic glutamate receptor 1 (Rattus norvegicus) (UniProt P23385); experiment: Negative allosteric modulation of rat mGlu1 receptor expressed in HEK293 cells assessed as reduction in glutamate-induced calcium mobilization at 10 uM preincubated for 2.3 mins followed by glutamate addition measured after 2.6 mins by Fluo-4--AM dye based fluorescence assay; type: functional, cell-based
[20] = target: Metabotropic glutamate receptor 6 (Rattus norvegicus) (UniProt P35349); experiment: Negative allosteric modulation of rat mGlu6 receptor expressed in HEK cells harboring GIRK assessed as reduction in glutamate-induced thallium flux at 10 uM preincubated for 5 mins followed by glutamate addition measured after 2 mins by BTC-AM-dye based fluorescence assay; type: functional, cell-based
in vitro [21] = settings: rat, plasma
in vitro [22] = settings: human, plasma

Chain of Metabotropic glutamate receptor 5 (Rattus norvegicus) (P31424 21-1203 limits assumed): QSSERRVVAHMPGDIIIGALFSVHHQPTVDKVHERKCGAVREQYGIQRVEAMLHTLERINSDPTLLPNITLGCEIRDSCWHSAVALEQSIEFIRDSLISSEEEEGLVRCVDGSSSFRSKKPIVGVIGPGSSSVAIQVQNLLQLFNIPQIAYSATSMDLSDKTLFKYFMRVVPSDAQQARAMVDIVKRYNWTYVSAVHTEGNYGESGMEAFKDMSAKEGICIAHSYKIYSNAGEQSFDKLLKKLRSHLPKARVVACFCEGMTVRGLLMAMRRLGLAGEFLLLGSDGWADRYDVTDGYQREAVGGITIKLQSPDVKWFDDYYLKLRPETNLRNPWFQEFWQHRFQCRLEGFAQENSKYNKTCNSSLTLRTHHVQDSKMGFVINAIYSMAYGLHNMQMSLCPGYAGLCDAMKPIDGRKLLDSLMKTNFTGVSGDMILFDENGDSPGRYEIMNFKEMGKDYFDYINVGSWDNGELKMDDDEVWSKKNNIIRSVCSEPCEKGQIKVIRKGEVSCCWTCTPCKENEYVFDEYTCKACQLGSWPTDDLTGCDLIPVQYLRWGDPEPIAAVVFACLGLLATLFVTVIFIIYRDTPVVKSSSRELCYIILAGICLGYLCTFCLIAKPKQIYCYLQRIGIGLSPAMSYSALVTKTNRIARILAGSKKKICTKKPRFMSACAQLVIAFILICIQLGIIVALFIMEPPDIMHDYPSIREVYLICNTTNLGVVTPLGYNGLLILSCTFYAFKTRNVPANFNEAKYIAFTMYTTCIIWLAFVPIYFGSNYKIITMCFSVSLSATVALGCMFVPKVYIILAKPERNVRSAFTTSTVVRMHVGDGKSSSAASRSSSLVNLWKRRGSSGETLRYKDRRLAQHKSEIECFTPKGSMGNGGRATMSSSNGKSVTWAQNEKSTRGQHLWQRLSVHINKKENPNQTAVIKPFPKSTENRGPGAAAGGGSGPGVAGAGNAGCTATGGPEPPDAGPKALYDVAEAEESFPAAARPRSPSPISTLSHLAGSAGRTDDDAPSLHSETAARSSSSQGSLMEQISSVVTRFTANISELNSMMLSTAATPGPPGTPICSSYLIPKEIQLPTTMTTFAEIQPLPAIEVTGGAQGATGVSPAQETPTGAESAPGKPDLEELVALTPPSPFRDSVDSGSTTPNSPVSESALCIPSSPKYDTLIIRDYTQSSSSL
Chain of Metabotropic glutamate receptor 5 (P31424 whole entry): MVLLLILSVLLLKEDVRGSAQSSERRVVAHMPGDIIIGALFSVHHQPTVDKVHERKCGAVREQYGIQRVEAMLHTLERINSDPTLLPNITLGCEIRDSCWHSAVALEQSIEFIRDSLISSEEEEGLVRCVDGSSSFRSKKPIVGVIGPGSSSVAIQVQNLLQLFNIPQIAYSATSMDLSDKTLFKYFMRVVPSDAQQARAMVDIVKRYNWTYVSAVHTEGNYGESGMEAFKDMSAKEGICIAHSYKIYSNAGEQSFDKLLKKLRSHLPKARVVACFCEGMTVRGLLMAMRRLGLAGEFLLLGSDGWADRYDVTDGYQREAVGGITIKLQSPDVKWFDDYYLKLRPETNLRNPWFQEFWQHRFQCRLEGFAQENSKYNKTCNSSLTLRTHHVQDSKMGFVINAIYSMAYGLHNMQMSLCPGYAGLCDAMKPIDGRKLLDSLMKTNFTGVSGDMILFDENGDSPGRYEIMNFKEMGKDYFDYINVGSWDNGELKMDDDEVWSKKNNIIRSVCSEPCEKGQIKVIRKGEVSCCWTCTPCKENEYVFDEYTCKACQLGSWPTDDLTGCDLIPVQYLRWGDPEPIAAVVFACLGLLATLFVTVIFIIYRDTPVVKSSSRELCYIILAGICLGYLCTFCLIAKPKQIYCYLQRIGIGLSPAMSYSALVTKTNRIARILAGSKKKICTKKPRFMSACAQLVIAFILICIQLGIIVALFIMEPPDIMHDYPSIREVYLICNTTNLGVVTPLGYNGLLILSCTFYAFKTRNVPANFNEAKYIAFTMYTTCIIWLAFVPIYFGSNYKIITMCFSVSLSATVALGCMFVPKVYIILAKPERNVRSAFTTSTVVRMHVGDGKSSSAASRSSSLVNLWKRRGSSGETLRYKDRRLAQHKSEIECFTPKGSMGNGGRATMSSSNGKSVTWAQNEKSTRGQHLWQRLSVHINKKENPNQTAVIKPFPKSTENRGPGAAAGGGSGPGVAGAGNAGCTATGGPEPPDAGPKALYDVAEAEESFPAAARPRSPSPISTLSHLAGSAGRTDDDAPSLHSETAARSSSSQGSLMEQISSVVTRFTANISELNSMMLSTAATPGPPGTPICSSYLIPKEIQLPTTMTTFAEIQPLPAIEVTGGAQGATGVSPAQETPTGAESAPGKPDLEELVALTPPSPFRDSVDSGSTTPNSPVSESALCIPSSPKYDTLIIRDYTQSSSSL
Chain of Metabotropic glutamate receptor 5 (Homo sapiens) (P41594 21-1212 limits assumed): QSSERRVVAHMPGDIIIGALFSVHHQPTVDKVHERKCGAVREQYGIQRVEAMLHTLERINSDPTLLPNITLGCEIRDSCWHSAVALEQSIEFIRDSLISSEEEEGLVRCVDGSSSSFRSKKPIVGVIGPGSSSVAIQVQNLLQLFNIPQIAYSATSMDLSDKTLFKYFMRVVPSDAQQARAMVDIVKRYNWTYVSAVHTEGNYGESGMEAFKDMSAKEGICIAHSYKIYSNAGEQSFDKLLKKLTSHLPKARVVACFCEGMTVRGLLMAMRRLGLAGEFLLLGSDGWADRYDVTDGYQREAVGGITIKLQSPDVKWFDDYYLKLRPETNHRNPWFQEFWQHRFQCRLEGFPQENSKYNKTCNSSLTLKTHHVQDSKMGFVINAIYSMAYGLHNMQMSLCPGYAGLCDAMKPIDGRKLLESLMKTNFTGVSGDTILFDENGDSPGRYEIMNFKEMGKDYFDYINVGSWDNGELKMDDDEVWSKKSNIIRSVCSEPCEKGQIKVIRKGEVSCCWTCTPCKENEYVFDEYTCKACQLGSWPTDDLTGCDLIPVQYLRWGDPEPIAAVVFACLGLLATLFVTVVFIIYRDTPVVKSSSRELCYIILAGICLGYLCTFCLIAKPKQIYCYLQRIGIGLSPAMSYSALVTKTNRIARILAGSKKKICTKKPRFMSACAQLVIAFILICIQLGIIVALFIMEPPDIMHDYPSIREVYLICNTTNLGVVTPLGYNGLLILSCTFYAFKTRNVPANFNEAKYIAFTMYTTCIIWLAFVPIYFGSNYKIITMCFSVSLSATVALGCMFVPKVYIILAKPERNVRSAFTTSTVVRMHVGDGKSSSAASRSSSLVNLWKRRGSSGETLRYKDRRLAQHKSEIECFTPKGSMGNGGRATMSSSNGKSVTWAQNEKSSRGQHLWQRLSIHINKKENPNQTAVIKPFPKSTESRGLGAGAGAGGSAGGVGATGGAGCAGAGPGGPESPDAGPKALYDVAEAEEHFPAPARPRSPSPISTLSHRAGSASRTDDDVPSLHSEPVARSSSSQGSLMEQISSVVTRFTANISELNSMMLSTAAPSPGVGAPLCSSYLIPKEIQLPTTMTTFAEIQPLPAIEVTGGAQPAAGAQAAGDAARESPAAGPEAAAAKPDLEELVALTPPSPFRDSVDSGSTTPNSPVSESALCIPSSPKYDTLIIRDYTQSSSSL
Chain of Metabotropic glutamate receptor 3 (Rattus norvegicus) (P31422 23-879 limits assumed): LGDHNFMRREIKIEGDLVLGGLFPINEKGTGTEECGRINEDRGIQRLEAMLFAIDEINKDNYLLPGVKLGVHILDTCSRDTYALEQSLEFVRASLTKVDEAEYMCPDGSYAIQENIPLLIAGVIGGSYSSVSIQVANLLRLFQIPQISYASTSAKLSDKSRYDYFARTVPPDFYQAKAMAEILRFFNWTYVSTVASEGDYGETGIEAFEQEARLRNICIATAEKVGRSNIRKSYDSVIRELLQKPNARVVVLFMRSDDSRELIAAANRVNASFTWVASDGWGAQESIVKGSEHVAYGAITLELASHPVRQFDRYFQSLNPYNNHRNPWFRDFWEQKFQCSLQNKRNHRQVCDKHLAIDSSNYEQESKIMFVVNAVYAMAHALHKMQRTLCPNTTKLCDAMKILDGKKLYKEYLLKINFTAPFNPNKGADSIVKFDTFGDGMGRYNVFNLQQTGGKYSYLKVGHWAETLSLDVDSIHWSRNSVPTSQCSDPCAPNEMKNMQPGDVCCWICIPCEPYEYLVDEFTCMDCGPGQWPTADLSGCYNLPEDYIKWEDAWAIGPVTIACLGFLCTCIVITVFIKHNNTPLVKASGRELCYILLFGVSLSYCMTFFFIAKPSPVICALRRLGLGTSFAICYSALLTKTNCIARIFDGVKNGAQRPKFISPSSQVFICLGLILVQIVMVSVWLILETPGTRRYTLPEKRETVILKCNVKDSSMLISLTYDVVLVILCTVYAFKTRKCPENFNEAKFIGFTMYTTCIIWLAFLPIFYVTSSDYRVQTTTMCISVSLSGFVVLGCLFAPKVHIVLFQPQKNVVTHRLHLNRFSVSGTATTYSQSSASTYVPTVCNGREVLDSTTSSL

Row | IC50 [1] [nM] | %max [2] [%] | Compound | other results
1 | 589 | 1.4 | Cc1csc(NC(=O)c2cc(C(C)c3cncnc3)cc3cccnc23)n1 (centres undefined) | –
2 | 842 | 2.7 | O=C(c1cncnc1)c1cc(C(=O)Nc2ccc(F)cn2)c2ncccc2c1 | –
3 | 676 | 3 | Cc1ccc(NC(=O)c2cc(C(F)(F)c3cncnc3)cc3cccnc23)nc1 | –
4 | > 10000 | – | Cc1csc(NC(=O)c2cc(C(O)c3cncnc3)cc3cccnc23)n1 (centres undefined) | Drug uptake [3]: Active
5 | 8 | – | O=C(Nc1ccc(F)cn1)c1cc(Oc2cncc(F)c2)cc2cccnc12 | –
6 | > 10000 | 44 | Cc1ccnc(NC(=O)c2cc(C(F)(F)c3cncnc3)cc3cccnc23)c1 | –
7 | 1520 | 1.5 | CC(c1cncnc1)c1cc(C(=O)Nc2ccc(F)cn2)c2ncccc2c1 (centres undefined) | –
8 | 378 | 1.7 | Cc1csc(NC(=O)c2cc(C(F)c3cncnc3)cc3cccnc23)n1 (centres undefined) | metabolised at 1 h [4]: 55%; metabolised at 1 h [5]: 27%
9 | 3480 | 2.9 | COC(c1cncnc1)c1cc(C(=O)Nc2ccc(F)cn2)c2ncccc2c1 (centres undefined) | –
10 | 1750 | 1.8 | COC(c1cncnc1)c1cc(C(=O)Nc2nc(C)cs2)c2ncccc2c1 (centres undefined) | –
11 | 172 | 1.3 | Cc1csc(NC(=O)c2cc(C(=O)c3cncnc3)cc3cccnc23)n1 | MRT (Rattus norvegicus [6]): 107 min; t1/2 (Rattus norvegicus [7]): 171 min; Vd [8]: 50 L/kg; MRT [9]: 19 min; Vdss (Rattus norvegicus [10]): 10 L/kg; half-life [11]: 30 min; Drug metabolism [12]: Metabolite_Detected
12 | 3600 | 7.8 | CCc1cccc(NC(=O)c2cc(C(F)(F)c3cncnc3)cc3cccnc23)n1 | –
13 | > 30000 | – | N#Cc1ccnc(NC(=O)c2cc(C(F)(F)c3cncnc3)cc3cccnc23)c1 | –
14 | 417 | 1.5 | Cc1cccc(NC(=O)c2cc(C(=O)c3cncnc3)cc3cccnc23)n1 | –
15 | 1610 | 7.1 | COc1cccc(NC(=O)c2cc(C(F)(F)c3cncnc3)cc3cccnc23)n1 | –
16 | 392 | 4.5 | O=C(Nc1ccc(F)cn1)c1cc(C(F)(F)c2cncnc2)cc2cccnc12 | –
17 | 1100 | 2.7 | Cc1cccc(NC(=O)c2cc(C(F)(F)c3cncnc3)cc3cccnc23)n1 | –
18 | 217 | 1.5 | O=C(Nc1ccc(F)cn1)c1cc(C(F)c2cncnc2)cc2cccnc12 (centres undefined) | –
19 | – | – | Cc1csc(NC(=O)c2cc(C(F)(F)c3cncnc3)cc3cccnc23)n1 | inhibition [13]: inactive; inhibition [14]: inactive; inhibition [15]: inactive; inhibition [16]: inactive; inhibition [17]: inactive; inhibition [18]: Active; inhibition [19]: inactive; inhibition [20]: inactive
20 | – | – | O=C(Nc1ccc(F)cn1)c1cc(Oc2cncc(F)c2)cn2ncnc12 | fraction unbound at 4 h, 5 µM (in vitro [21]): 0.066; fraction unbound at 4 h, 5 µM (in vitro [22]): 0.071
21 | > 30000 | – | N#Cc1ccc(NC(=O)c2cc(C(F)(F)c3cncnc3)cc3cccnc23)nc1 | –
22 | 558 | 3 | O=C(Nc1nc(C2CC2)cs1)c1cc(C(F)(F)c2cncnc2)cc2cccnc12 | –
23 | > 30000 | – | COc1ccnc(NC(=O)c2cc(C(F)(F)c3cncnc3)cc3cccnc23)c1 | –

Row | Compound | IC50 [1] [nM] | %max [2] [%] | other results
24 | O=C(c1cncnc1)c1cc(C(=O)Nc2cccc(F)n2)c2ncccc2c1 | > 10000 | 12.5 | –
